A selection: hits, their analogues and other compounds. The true share with any hit is near 2.9%.
TCR CD3 inh – inhibitors of human TCR-CD3 interaction, primary screen, biochemical, fluorescence, TAMRA-labeled TCR probe; inhibition, % at 9.4 µM; T-cell receptor (TCR); actives 0.37% (n = 360,000);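 note: recombinant mutant TCR 2C K166C tagged with TAMRA read by polarization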
ABHD4 inh – ABHD4 inhibitors, primary screen, biochemical, fluorescence polarization, mouse | (Lyso)-N-acylphosphatidylethanolamine lipase (Mus musculus), Q8VD66 | purified mABHD4, FP-Rh probe fluorescence polarization | inhibition, % at 8.92 µM | actives 0.54% (n = 370,000) | AID 720543, 2013;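 active = inhibition exceeding the mean over every tested compound plus 3 SD, cut at about 30% in these data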
Target sequence (Q8VD66 whole entry, looked up): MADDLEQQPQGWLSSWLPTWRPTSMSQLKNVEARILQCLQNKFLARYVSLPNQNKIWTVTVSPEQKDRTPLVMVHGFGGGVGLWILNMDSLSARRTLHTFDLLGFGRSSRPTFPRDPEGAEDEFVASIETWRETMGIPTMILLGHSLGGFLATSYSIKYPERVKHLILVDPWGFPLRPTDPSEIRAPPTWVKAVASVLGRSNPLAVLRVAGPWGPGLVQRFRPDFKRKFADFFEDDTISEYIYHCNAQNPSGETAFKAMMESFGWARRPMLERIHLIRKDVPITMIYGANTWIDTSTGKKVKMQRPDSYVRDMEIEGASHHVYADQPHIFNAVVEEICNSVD
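Test system: mouse ABHD4 enzyme, wild type. Reagent: FP-Rh fluorescent activity-based probe, added after compound pre-incubation. Timing: pre-incubation 45 min, probe exposure 60 min, at 25 °C. Technique: FP readout, ex 525 nm / em 598 nm. Benchmarks: high control S159A mutant with DMSO, low control median of compound wells.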
HTRA1 inhibitor – HTRA1 serine protease inhibitors, primary screen, biochemical, fluorescence polarization, HTS. Q92743. recombinant HTRA1, FP-rhodamine activity-based probe. inhibition, % at 5.96 µM. actives 0.5% (n = 340,000); in the data active = inhibition above about 36%
PAD4 FP inh – human PAD4 inhibitors, primary screen, biochemical, fluorescence polarization, 1536-well format; inhibition, % at 6.36 µM; actives 0.41% (n = 330,000); Protein-arginine deiminase type-4 (Homo sapiens), Q9UM07; recombinant PAD4, RCA probe fluorescence polarization;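 active = percent inhibition above a cutoff equal to the mean of all tested compounds plus 3 SD, cut at about 15% in these data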
SIAE inh – human SIAE inhibitors, primary screen, biochemical, fluorescence polarization, FP-Rh probe, 1536-well HTS. Sialate O-acetylesterase (Homo sapiens), Q9HAT2. SIAE FP-Rh probe binding. inhibition, % at 9.66 µM. actives 0.69% (n = 370,000);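 active = inhibition above a cutoff: mean of compounds within the control limits plus 3 SD of those, cut at about 17% in these data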
PRMT1 FP inh – PRMT1 methyltransferase inhibitors, primary screen, biochemical, fluorescence polarization. Protein arginine N-methyltransferase 1 (Homo sapiens), Q99873. recombinant PRMT1, activity-based probe fluorescence polarization. inhibition, % at 2.79 µM. actives 1.3% (n = 370,000). AID 652257, 2013;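 active = inhibition above about 21% made by adding two undisclosed values, limit read from the data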
Target sequence (Q99873 whole entry, looked up): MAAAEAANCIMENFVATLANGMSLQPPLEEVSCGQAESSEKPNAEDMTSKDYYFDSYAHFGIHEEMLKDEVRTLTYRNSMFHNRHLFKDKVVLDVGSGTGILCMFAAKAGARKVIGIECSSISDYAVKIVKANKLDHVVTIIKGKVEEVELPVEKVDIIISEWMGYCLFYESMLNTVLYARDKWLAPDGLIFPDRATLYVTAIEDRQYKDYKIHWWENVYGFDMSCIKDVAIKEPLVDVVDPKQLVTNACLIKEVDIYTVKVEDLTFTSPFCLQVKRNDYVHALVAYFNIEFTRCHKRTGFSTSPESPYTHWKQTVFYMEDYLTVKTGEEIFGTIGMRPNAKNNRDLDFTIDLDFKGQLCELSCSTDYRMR
BSA TAMRA ctr – compounds interfering with TAMRA-BSA probe, counter-screen for TCR-CD3 interaction inhibitor project, biochemical, fluorescence, TAMRA-labeled BSA; inhibition, % at 9.4 µM; actives 10% (n = 1,200); AID 652035, 2013; shares compounds with TCR CD3 inh; TAMRA-labeled BSA probe fluorescence counterscreen; in the data active = inhibition above about 23%
TCR-CD3 inh conf – TCR-CD3 interaction inhibitors, retest, confirmation, biochemical, fluorescence, TAMRA-labeled TCR probe; TAMRA-labeled TCR probe fluorescence binding assay; AID 652036, 2013; inhibition, % at 9.4 µM; shares compounds with TCR CD3 inh; actives 48% (n = 1,200)
Each line names hits and unclear results; the compound was inactive in the other large screens (follow-up assays come after a bar, where shown); ! = a repeat was not active. Cut-off read from the data, not from the text of the source, unless noted: active = inhibition above about 19%; inactive = the rest.

CC(/C=C1\SC(=S)N(CCC(=O)Nc2ccc(O)cc2)C1=O)=C\c1ccccc1	none
Cc1cc(C)c2c(ccc3ccccc32)n1	none (no result: PAD4 FP inh)
CC(C)[C@H](NC(=O)c1ccco1)C(=O)OCC(=O)c1ccc2c(c1)NC(=O)CO2	TCR CD3 inh 118 | BSA TAMRA ctr inactive | TCR-CD3 inh conf inactive
CCC(C)(C)NC(=O)Cc1ccc(Cl)cc1	TCR CD3 inh 33 (no result: HTRA1 inhibitor) | BSA TAMRA ctr inactive | TCR-CD3 inh conf inactive
COc1ccc(C(=O)N/N=C\c2ccc(OC)c(COc3ccccc3Br)c2)c(OC)c1	TCR CD3 inh 26.1 | BSA TAMRA ctr inactive | TCR-CD3 inh conf 32.0
COC(=O)COc1ccc(C(C2C(=O)CC(C)(C)CC2=O)C2C(=O)CC(C)(C)CC2=O)cc1	TCR CD3 inh 20.4 | BSA TAMRA ctr inactive | TCR-CD3 inh conf inactive
COc1cccc(C2C(=O)c3ccccc3C2=O)c1	none (no result: HTRA1 inhibitor)
Cc1nc(S/C(=C/c2ccc(OCc3ccc(C(=O)O)cc3)cc2)C(=O)O)n[nH]1	TCR CD3 inh 22 | BSA TAMRA ctr inactive | TCR-CD3 inh conf 32
COC(=O)[C@]12C[C@H](CC(=O)NCc3cccs3)C(=O)N(Cc3ccc4c(c3)OCO4)C1=C[C@H](C(C)(C)C)O[C@@H]2C	none (no result: HTRA1 inhibitor, PAD4 FP inh)
O=C(NC1CCCCN(Cc2ccc(OC(F)(F)F)cc2)C1=O)c1ccc(F)c(F)c1 (stereo not given)	none (no result: TCR CD3 inh, HTRA1 inhibitor, PAD4 FP inh)
CCc1nc2ccc(C(=O)NCCc3ccco3)cc2nc1CC	none (no result: TCR CD3 inh, ABHD4 inh, SIAE inh, PRMT1 FP inh)
Cc1ccc(S(=O)(=O)Nc2ccc(NC(=O)Nc3cccc(C(F)(F)F)c3)cc2)cc1	none
Cc1ccccc1CN1CCCCC(NC(=O)c2ccc(-c3ccccc3)cc2)C1=O (stereo not given)	none (no result: TCR CD3 inh, HTRA1 inhibitor, PAD4 FP inh)
NC(=O)c1ccc(NC(=O)COC(=O)c2c3c(nc4ccccc24)/C(=C\c2cccs2)CCC3)cc1	TCR CD3 inh 19.7 | BSA TAMRA ctr inactive | TCR-CD3 inh conf inactive
O=C(CSc1nnc2ccccn12)NNC(=O)c1cccc([N+](=O)[O-])c1	TCR CD3 inh 79.7 | BSA TAMRA ctr inactive | TCR-CD3 inh conf inactive
CCC(=O)Nc1ccc2nc3c(=O)[nH]c(=S)[nH]c3nc2c1	TCR CD3 inh 29.0 | BSA TAMRA ctr inactive | TCR-CD3 inh conf 27.6
CCc1cc(Cl)c(OC)c(C(=O)NC[C@@H]2CCCN2CC)c1O	TCR CD3 inh 28.8! | BSA TAMRA ctr inactive | TCR-CD3 inh conf inactive
CCOC(=O)Cn1cc(CN2C(C(=O)OC)CN(Cc3ccccc3)CCS2(=O)=O)nn1 (stereo not given)	none (no result: TCR CD3 inh, HTRA1 inhibitor, PAD4 FP inh)
COc1ccc(CN(C2CCCC2)S(=O)(=O)c2ccc(-n3cnnn3)cc2)cc1OC	TCR CD3 inh 82.3 | BSA TAMRA ctr inactive | TCR-CD3 inh conf inactive
COc1ccccc1/C=C1\SC(=S)N(CCC(=O)NNC(=O)c2ccccc2OC)C1=O	TCR CD3 inh 27.8 | BSA TAMRA ctr inactive | TCR-CD3 inh conf inactive
C/C(=N\NC(=O)c1ccc(NS(=O)(=O)c2cccs2)cc1)c1ccc(O)cc1O	TCR CD3 inh 19 | BSA TAMRA ctr inactive | TCR-CD3 inh conf 20
Oc1ccccc1C(=S)N1CCCCCC1	none
CC(=O)c1cc(-c2ccc(F)cc2)n(CCC(=O)NC(C)(C)C)c1C	TCR CD3 inh 20.3 | BSA TAMRA ctr inactive | TCR-CD3 inh conf inactive
O=C(CCN1C(=O)/C(=C/c2ccccc2Cl)SC1=S)NN1CCOCC1	none
Cc1ccc(OCc2nnc(SCC(=O)c3ccc4ccccc4c3)n2-c2ccc(Cl)cc2)cc1	none (no result: TCR CD3 inh, HTRA1 inhibitor, PAD4 FP inh)
Cc1ccc(NC(=O)C(C)OC(=O)c2ccc(NC(=O)CC#N)cc2)cc1S(=O)(=O)N1CCOCC1 (stereo not given)	TCR CD3 inh 26.7 | BSA TAMRA ctr inactive | TCR-CD3 inh conf inactive
CC1OC(OCC2OC(Oc3c(-c4ccc(O)cc4)oc4cc(O)cc(O)c4c3=O)C(O)C(O)C2O)C(O)C(O)C1O (stereo not given)	TCR CD3 inh 21.1 | BSA TAMRA ctr inactive | TCR-CD3 inh conf inactive
Clc1ccc2nc(CSCc3ccccc3)cn2c1	TCR CD3 inh 39 | BSA TAMRA ctr inactive | TCR-CD3 inh conf inactive
O=C(O)CCc1ccc(-c2ccc(Br)cc2)n1Cc1ccco1	none
Cc1cc(C)cc(C(=O)OCCCN(C)C2CN(Cc3cn(Cc4ccccc4C(F)(F)F)nn3)S(=O)(=O)C2)c1 (stereo not given)	none (no result: TCR CD3 inh, HTRA1 inhibitor, PAD4 FP inh)
Cc1ccc(-c2cc(C(=O)Nc3ccc(S(=O)(=O)Nc4onc(C)c4C)cc3)[nH]n2)c(O)c1	TCR CD3 inh 32.2 | BSA TAMRA ctr inactive | TCR-CD3 inh conf 19.6
C[C@@H]1CCCN1c1cccc2c1S(=O)(=O)N(C1CC1)CCCO2	none (no result: TCR CD3 inh, HTRA1 inhibitor, PAD4 FP inh)
CC(C)(C)c1ccc(-c2nnc(SCc3ccccc3)n2Cc2ccco2)cc1	none (no result: TCR CD3 inh, HTRA1 inhibitor, PAD4 FP inh)
CN(C)S(=O)(=O)c1cccc(NC(=S)NNC(=O)c2cc3ccccc3cc2O)c1	TCR CD3 inh 23.1 | BSA TAMRA ctr inactive | TCR-CD3 inh conf inactive
CC(OC(=O)c1ccc(NC(=O)CC#N)cc1)C(=O)NC(c1ccccc1)c1ccccc1 (stereo not given)	TCR CD3 inh 29.5 | BSA TAMRA ctr inactive | TCR-CD3 inh conf inactive
COc1ccc(C(=O)NC(=S)NNC(=O)c2ccc(O)cc2)cc1[N+](=O)[O-]	TCR CD3 inh 28.1 | BSA TAMRA ctr inactive | TCR-CD3 inh conf 27.6
Oc1ccc(CN2CCCCC2)c2cccnc12	none
COc1cc(/C=N/NC(=O)C(=O)/C=C2\NC(C)(C)Cc3ccccc32)ccc1O	TCR CD3 inh 25.7 | BSA TAMRA ctr inactive | TCR-CD3 inh conf inactive
O=C(c1ccccc1)c1cccc(C(=O)c2ccccc2)c1	none (no result: TCR CD3 inh, ABHD4 inh, SIAE inh, PRMT1 FP inh)
NS(=O)(=O)c1ccc(N=Nc2c[nH]c(=O)c(O)c2)cc1	TCR CD3 inh 26.0, PRMT1 FP inh 26.6 | BSA TAMRA ctr inactive | TCR-CD3 inh conf 36.3
Cc1cccc(-n2c(O)c(/C=N/NC(=O)c3ccccc3Cl)c3ccccc3c2=O)n1	TCR CD3 inh 28 | BSA TAMRA ctr inactive | TCR-CD3 inh conf 37
CCc1ccccc1NC(=O)NNC(=O)c1ccc2ccccc2c1O	TCR CD3 inh 26.3 | BSA TAMRA ctr inactive | TCR-CD3 inh conf 21.8
Cc1ccc(-c2cc(C(=O)NN=Cc3cccc4ccccc34)[nH]n2)cc1C	none (no result: TCR CD3 inh, HTRA1 inhibitor, PAD4 FP inh)
O=C(CCC(=O)c1cccs1)NNC(=O)c1ccccc1O	TCR CD3 inh 48.4 | BSA TAMRA ctr inactive | TCR-CD3 inh conf 28.3

Source: PubChem (The Scripps Research Institute Molecular Screening Center)
